Published values collected from several papers.
CSF1R: Macrophage colony-stimulating factor 1 receptor (CSF1R, Homo sapiens, UniProt P07333)
CSF1R autoinhibited: Macrophage colony-stimulating factor 1 receptor, autoinhibited (CSF1R, Homo sapiens, UniProt P07333)

| SMILES | target | observed | method | tested at | remaining binding [%] |
| --- | --- | --- | --- | --- | --- |
| Cc1cnn2ncc(-c3ccnc(N(C)C)n3)c2c1 | CSF1R | binding | – | 1 µM | 100 |
| COc1cnc(Nc2cccc(S(N)(=O)=O)c2)nc1N1CCN(c2ccccc2)CC1 | CSF1R | binding | competition with immobilised ligand | 1 µM | 100 |
| O=C(Nc1c[nH]nc1C(=O)NC1CCNCC1)c1cc(F)cc(F)c1 | CSF1R | binding | competition with immobilised ligand | 1 µM | 100 |
| O=C(c1ccc(Nc2nccc(-c3cc4ccccc4s3)n2)cc1)N1CCC(N2CCCC2)CC1 | CSF1R autoinhibited | binding | competition with immobilised ligand | 1 µM | 77 |
| CCCCN(CCCC)C(=O)CN1C[C@@H](c2cc(OC)c3c(c2)OCO3)[C@H](C(=O)O)[C@H]1CC(C)(C)CCC | CSF1R autoinhibited | cell-free assay | competition with immobilised ligand | 1 µM | 100 |
| F[C@@H]1CCN(c2nccc(-c3cnn4ncccc34)n2)C1 | CSF1R autoinhibited | binding | – | 1 µM | 81 |
| CC(=O)c1c(NS(C)(=O)=O)c2cc(-c3ccc(Cl)cc3)c(-c3ccc(Cl)cc3Cl)nc2n(C)c1=O | CSF1R | cell-free assay | competition with immobilised ligand | 1 µM | 100 |
| c1cnn2ncc(-c3ccnc(N4CCC45COC5)n3)c2c1 | CSF1R autoinhibited | binding | – | 1 µM | 64 |
| CCN1CCN(Cc2ccc(C(=O)Nc3ccc(C)c(Oc4ccc5c(c4)CC(=O)N5)c3)cc2C(F)(F)F)CC1 | CSF1R | binding | competition with immobilised ligand | 1 µM | 2 |
| Cc1nc(NC(=O)N2CCC[C@H]2C(N)=O)sc1-c1ccnc(C(C)(C)C(F)(F)F)c1 | CSF1R | binding | competition with immobilised ligand | 10 µM | 68 |
| CC(C)(C)c1ccc(-c2nc(CBr)nn2-c2cccc(O)c2)cc1 | CSF1R | cell-free assay | competition with immobilised ligand | 10 µM | 98 |
| CCOCCn1cc(C(=O)Nc2ccc(-n3nc(-c4cccnc4)cc3C(F)(F)F)cn2)ccc1=O | CSF1R autoinhibited | cell-free assay | competition with immobilised ligand | 1 µM | 100 |
| C[C@@H]1CN(c2ccc3ncc(-c4ccc5[nH]nc(C6CC6)c5c4)n3n2)C[C@H](C)O1 | CSF1R | binding | competition with immobilised ligand | 0.5 µM | 100 |
| CCS(=O)(=O)c1cc2cc(C[C@@](O)(CC(C)(C)c3ccc(F)cc3C(N)=O)C(F)(F)F)[nH]c2cn1 | CSF1R autoinhibited | cell-free assay | competition with immobilised ligand | 1 µM | 94 |
| CN(C)c1nccc(-c2cnc3ncccn23)n1 | CSF1R | binding | – | 1 µM | 100 |
| CC(=O)C1=C(C)N(c2cccc(C(F)(F)F)c2)C(=O)N[C@@H]1c1ccc(C#N)nc1 | CSF1R autoinhibited | cell-free assay | competition with immobilised ligand | 1 µM | 100 |
| C[C@@H]1CCN(c2nccc(-c3cnn4ncccc34)n2)C1 | CSF1R | binding | – | 1 µM | 100 |
| O=C(N1CCS(=O)(=O)CC1)N1C[C@H](c2ccc(OC(F)(F)F)cc2)C[C@H](c2nc(C3CC3)no2)C1 | CSF1R | cell-free assay | competition with immobilised ligand | 1 µM | 100 |
| O=C(c1ccc(Nc2ncc(Cl)c(-c3ccc(Cl)s3)n2)cc1)N1CCC(N2CCCC2)CC1 | CSF1R | binding | competition with immobilised ligand | 1 µM | 5.1 |
